According to ChEMBL document CHEMBL3421559, “Discovery of 5-(2',4'-difluorophenyl)-salicylanilides as new inhibitors of receptor activator of NF-κB ligand (RANKL)-induced osteoclastogenesis” (Eur J Med Chem, 2015):
Calls of active or inactive are those of the source. No cut-off for these calls is given here.

Assays:
[1] = Retention time of the compound by HPLC analysis; format: physicochemical
Summary of the method: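 Reversed-phase column (5 µm, 4.6 × 250 mm) at 1.0 mL/min with a 0–20% H2O in MeOH gradient.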

[2] = Cytotoxicity against mouse RAW264.7 cells assessed as cell viability at 5 uM after 24 hrs by MTT assay; format: cell-based; conditions: read-out: Activity
Summary of the method: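 RAW264.7 cells at 1 × 10^4 per well in DMEM with 10% FBS were exposed to compound for 24 h. After PBS washes, they got 500 µg/mL MTT for 1 h at 37 °C. Formazan was dissolved in DMSO and read at 540 nm. Viability is relative to control, mean ± SD from at least three independent runs.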

RAW264.7 [3] = test: Inhibition of RANKL-induced bone-resorbing activity in mouse RAW264.7 cells assessed as reduction of resorbing pits formed on dentine slices by mature osteoclasts after 4 days by pit formation assay; format: functional, cell-based
Summary of the method: (§1)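 Cells on dentine slices were kept in α-MEM with 10% FBS, 2 mM […] and 100 ng/mL RANKL, with or without compound, and medium was renewed every 2 days. At day 4, cells were removed with 1 M ammonium hydroxide and slices stained with 0.1% toluidine blue. Resorbed area/total area was measured per optical field.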

RAW264.7 [4] = test: Downregulation of RANKL-induced NFATc1 nuclear expression in mouse RAW264.7 cells at 5 uM treated for 1 hr prior to incubation with RANKL for 24 hrs by Western blot analysis relative to control TBP gene expression; format: functional
Summary of the method: (§2)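 Cells were pretreated with compound for 1 h in α-MEM/10% FBS, then given RANKL (100 ng/mL) for 24 h. Nuclear extracts (18 µg) were separated on 12% SDS-PAGE and blotted to PVDF, blocked with 5% BSA. Blots were probed overnight-style for 12 h at 4 °C with mAbs (1:1000) to NF-κB p65, NFATc1 and TBP, then HRP anti-rabbit (1:10000), with chemiluminescent detection.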

RAW264.7 [5] = test: Downregulation of RANKL-induced TRAP gene expression in mouse RAW264.7 cells at 2.5 and 5 uM treated for 1 hr prior to incubation with RANKL for 24 hrs by RT-PCR analysis; format: functional, cell-based
Summary of the method: (§3)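 RAW264.7 cells grown a day in DMEM/10% FBS were switched to α-MEM with 100 ng/mL murine RANKL, with or without compound, for 24 h. Trizol RNA (2 µg) was reverse-transcribed with oligo(dT) and amplified with mouse-specific primers. Products were run on 1.5% agarose with EtBr, and band densities normalized to GAPDH.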

RAW264.7 [6] = test: Inhibition of RANKL-induced NF-kappaB activation in mouse RAW264.7 cells assessed as decrease in nuclear accumulation of NF-kappaB at 5 uM treated for 1 hr prior to incubation with RANKL for 24 hrs by ELISA; format: cell-based
Summary of the method: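 After 1 h compound pretreatment and 24 h RANKL (100 ng/mL), nuclear extracts were tested in a p65 DNA-binding ELISA. The plate is coated with NF-κB response element, followed by primary antibody and tagged secondary antibody, with absorbance read at 450 nm.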

RAW264.7 [7] = test: Downregulation of RANKL-induced MMP-9 gene expression in mouse RAW264.7 cells at 2.5 and uM treated for 1 hr prior to incubation with RANKL for 24 hrs by RT-PCR analysis; format: functional, cell-based; summary of the method: as §3
RAW264.7 [8] = test: Downregulation of RANKL-induced cathepsin K gene expression in mouse RAW264.7 cells at 2.5 and 5 uM treated for 1 hr prior to incubation with RANKL for 24 hrs by RT-PCR analysis; format: functional, cell-based; summary of the method: as §3
RAW264.7 [9] = test: Inhibition of RANKL-induced NF-kappaB activation in mouse RAW264.7 cells assessed as decrease in nuclear translocation of NF-kappaB at 5 uM treated for 1 hr prior to incubation with RANKL for 24 hrs by Western blot assay relative to control TBP gene expression; format: cell-based; summary of the method: as §2
RAW264.7 [10] = test: Downregulation of RANKL-induced NFATc1 gene expression in mouse RAW264.7 cells at 2.5 and 5 uM treated for 1 hr prior to incubation with RANKL for 24 hrs by RT-PCR analysis; format: functional, cell-based; summary of the method: as §3
RAW264.7 [11] = test: Inhibition of RANKL-induced bone-resorbing activity in mouse RAW264.7 cells assessed as reduction of resorbing pits formed on dentine slices by mature osteoclasts at 5 uM after 4 days by pit formation assay; format: functional; conditions: RAW264.7, Dentine, 96 h; summary of the method: as §1
RAW264.7 [12] = test: Downregulation of RANKL-induced c-fos gene expression in mouse RAW264.7 cells at 2.5 and 5 uM treated for 1 hr prior to incubation with RANKL for 24 hrs by RT-PCR analysis; format: functional, cell-based; summary of the method: as §3
RAW264.7 [13] = test: Downregulation of RANKL-induced DC-STAMP gene expression in mouse RAW264.7 cells at 2.5 and 5 uM treated for 1 hr prior to incubation with RANKL for 24 hrs by RT-PCR analysis; format: functional, cell-based; summary of the method: as §3
RAW264.7 [14] = test: Inhibition of RANKL-induced osteoclastogenesis in mouse RAW264.7 cells assessed as decrease in TRAP activity after 4 days by TRAP activity assay; conditions: RAW264.7, 96 h
RAW264.7 [15] = test: Inhibition of RANKL-induced osteoclastogenesis in mouse RAW264.7 cells; format: functional, cell-based
Summary of the method: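 RAW264.7 cells (2 × 10^4 per well) were cultured with 100 ng/mL RANKL in α-MEM/10% FBS, with or without compound. On day 4 they were lysed in 0.1% Triton X-100/50 mM Tris-HCl pH 7.2 on ice. TRAP was assayed with 2 mg/mL 4-nitrophenyl phosphate in 0.09 M citrate for 15 min at 37 °C, stopped with NaOH and read at 405 nm. Values were normalized to BCA protein for IC50.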

SMILES	Retention_time [1] [min]	viability at 24 h, 5 µM [2] [%]	IC50 (RAW264.7 [14]) [µM]	also measured
O=C(Nc1ccc(C(F)(F)F)cc1)c1cc(-c2ccc(F)cc2F)ccc1O	7.87	85.2		
N#Cc1cccc(NC(=O)c2cc(-c3ccc(F)cc3F)ccc2O)c1	6.92	72.2	2.96	inhibition (RAW264.7 [3]): Dose-dependent effect; fold change (FC) (RAW264.7 [4]): 0.52; inhibition (RAW264.7 [5]): Dose-dependent effect; inhibition (RAW264.7 [6]): Active; inhibition (RAW264.7 [7]): Dose-dependent effect; inhibition (RAW264.7 [8]): Dose-dependent effect; fold change (FC) (RAW264.7 [9]): 0.82; inhibition (RAW264.7 [10]): Dose-dependent effect; inhibition at 5 µM (RAW264.7 [11]): 59.3%; inhibition (RAW264.7 [12]): Dose-dependent effect; inhibition (RAW264.7 [13]): Dose-dependent effect
O=C(Nc1cc(F)ccc1F)c1cc(-c2ccc(F)cc2F)ccc1O	7.8	102	3.67	inhibition (RAW264.7 [3]): Dose-dependent effect; fold change (FC) (RAW264.7 [4]): 0.55; inhibition (RAW264.7 [5]): Dose-dependent effect; inhibition (RAW264.7 [6]): Active; inhibition (RAW264.7 [7]): Dose-dependent effect; inhibition (RAW264.7 [8]): Dose-dependent effect; fold change (FC) (RAW264.7 [9]): 0.76; inhibition (RAW264.7 [10]): Dose-dependent effect; inhibition at 5 µM (RAW264.7 [11]): 80.5%; inhibition (RAW264.7 [12]): Dose-dependent effect; inhibition (RAW264.7 [13]): Dose-dependent effect
O=C(Nc1ccccc1C(F)(F)F)c1cc(-c2ccc(F)cc2F)ccc1O	5.44	99.4		
O=C(Nc1cccc(C(F)(F)F)c1)c1cc(-c2ccc(F)cc2F)ccc1O	7.27	96.7	4.57	
O=C(Nc1ccc(F)c(F)c1)c1cc(-c2ccc(F)cc2F)ccc1O	7.72	78.4		
O=C(Nc1ccc(Cl)cc1F)c1cc(-c2ccc(F)cc2F)ccc1O	9.07	77.5		
COc1ccc(NC(=O)c2cc(-c3ccc(F)cc3F)ccc2O)cc1OC	7.61	98.9		
C#Cc1cccc(NC(=O)c2cc(-c3ccc(F)cc3F)ccc2O)c1	6.37	63		
N#Cc1ccc(NC(=O)c2cc(-c3ccc(F)cc3F)ccc2O)cc1	6.84	96.2		
O=C(Nc1ccc(Cl)cc1F)c1ccccc1O			> 10	IC50 (RAW264.7 [15]): 15 µM
O=C(Nc1ccc(F)cc1F)c1cc(-c2ccc(F)cc2F)ccc1O	6.45	110		
COc1cccc(NC(=O)c2cc(-c3ccc(F)cc3F)ccc2O)c1	5.89	105		
